A selection: hits, their analogues and other compounds. The true share with any hit is near 1.7%.
STEP inh: STEP (human) phosphatase inhibition; P54829; recombinant STEP, OMFP fluorogenic substrate, fluorescence; inhibition, % at 20 µM; 360,000 tested, 0.25% active;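 active = inhibition at 20 µM, scaled per plate between control wells, above about 37%, limit read from the data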
Target sequence (P54829 whole entry, looked up): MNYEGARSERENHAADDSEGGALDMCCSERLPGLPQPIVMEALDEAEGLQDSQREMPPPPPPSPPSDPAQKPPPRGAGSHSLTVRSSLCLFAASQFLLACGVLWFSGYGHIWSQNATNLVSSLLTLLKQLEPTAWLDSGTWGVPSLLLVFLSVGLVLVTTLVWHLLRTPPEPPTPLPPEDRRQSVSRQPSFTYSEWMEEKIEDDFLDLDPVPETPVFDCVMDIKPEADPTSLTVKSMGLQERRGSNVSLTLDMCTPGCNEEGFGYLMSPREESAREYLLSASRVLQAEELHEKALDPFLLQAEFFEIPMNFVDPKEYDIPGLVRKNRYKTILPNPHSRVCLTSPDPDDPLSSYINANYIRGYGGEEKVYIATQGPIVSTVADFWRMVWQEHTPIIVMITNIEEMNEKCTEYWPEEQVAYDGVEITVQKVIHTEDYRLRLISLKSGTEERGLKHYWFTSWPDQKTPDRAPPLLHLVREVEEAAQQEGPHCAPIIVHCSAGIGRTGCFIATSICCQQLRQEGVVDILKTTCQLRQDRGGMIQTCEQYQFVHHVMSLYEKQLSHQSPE
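Assay system: isolated STEP enzyme. Buffer or medium: pH 6.0 Bis-Tris with DTT and Tween 20. Also added: fluorogenic phosphatase substrate OMFP at 25 µM final. Dosing: 20 µM, 1% DMSO. Timing: 20 min reaction, room temperature, in the dark. Measured by: fluorescence intensity, excitation 480 nm, emission 540 nm. Evaluation: normalized % inhibition.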
DNMT1 block: DNMT1 (human) enzyme inhibition; 360,000 tested, 0.83% active; DNMT1 molecular beacon, Hinp1I cleavage, fluorescence; AID 588458; inhibition (reported as % activation of signal), % at 10 µM; P26358; in the data active = inhibition above about 50%
Scp-1 inhibitor: Scp-1 (human) phosphatase inhibition | inhibition, % at 20 µM | AID 493091 | Recombinant Scp1, phosphopeptide, malachite green phosphate absorbance | 340,000 tested, 0.88% active;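 active = inhibition above about 50% at 20 µM, limit read from the data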
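Times: enzyme reaction 45 min at room temperature, colour 5 min, stabilisation 30 min. Material: SCP-1 catalytic fragment, aa 76-261. Medium: Acidic Tris acetate buffer with magnesium and detergent. Signal: colorimetric free-phosphate detection, absorbance 630 nm. Read-out basis: % inhibition of SCP-1 phosphate liberation. Reagent: Phosphorylated 17-residue peptide substrate.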
LMPTP inh: LMPTP (human) inhibition. P24666. inhibition, % at 20 µM. 360,000 tested, 0.22% active. recombinant LMPTP-A, OMFP fluorogenic substrate, fluorescence intensity;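 active = compounds that cut the enzyme signal by at least half of the control window in the single-dose screen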
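Assay system: LMPTP-A enzyme. Input: 0.625 nM LMPTP-A final. Probe or stimulus: 400 µM OMFP. Compound dosing: single 20 µM dose. Schedule: 50 min dark incubation at room temperature. Detection: fluorescence intensity of OMFP turnover product. Read-out: percent inhibition versus substrate-only and uninhibited controls. Benchmarks: no-enzyme low control, uninhibited high control.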
SUMO1 PPI mod: modulators of human SUMO1-mediated protein-protein interactions; inhibition, % at 20 µM; SUMO1 binding to a labelled peptide, TR-FRET, 1 h; 360,000 tested, 0.33% active; AID 602429; in the data active = inhibition above about 37%
Target sequence (P63165 whole entry, looked up): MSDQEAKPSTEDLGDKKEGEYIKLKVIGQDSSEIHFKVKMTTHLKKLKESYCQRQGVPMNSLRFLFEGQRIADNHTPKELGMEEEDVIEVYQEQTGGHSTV
Beacon interf DR: beacon fluorescence artifact, dose response counter-screen. IC50, µM. 200 tested, under 10 active. shares compounds with DNMT1 block. molecular beacon fluorescence, spectral interference counter-screen; call rule not given here
DNMT1 confirm: DNMT1 inhibition confirmation, single concentration; shares compounds with DNMT1 block; DNMT1 molecular beacon HinP1I cleavage, fluorescence; inhibition, % at 10 µM; 2,300 tested, 8% active;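 active = average inhibition of at least 30% in the single-concentration confirmation test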
Beacon interf: shows spectral interference in the DNMT1 beacon assay | activation (fluorescence interference), % at 10 µM | DNMT1 molecular beacon spectral interference counterscreen, fluorescence 485/520 | shares compounds with DNMT1 block | AID 602387 | 2,300 tested, 1% active;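 active = activation of at least 30% at 10 µM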;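 note: DNMT1 catalytic domain with a HinP1I cleavage step and a FAM/dabcyl DNA beacon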
Large screens that a line does not name were inactive (follow-up assays come after a bar, where shown).

CC(=O)NCCC(=O)Nc1cccc(S(=O)(=O)N(C)c2ccccc2)c1	DNMT1 block 56 | DNMT1 confirm inactive | Beacon interf inactive
CSc1ccccc1NC(=O)COC(=O)Cc1ccsc1	none
C(=N\C(/N=C/c1ccco1)c1ccco1)/c1ccco1	DNMT1 block 71 | DNMT1 confirm inactive | Beacon interf inactive
O=C(Nc1cccc(F)c1)c1ccc(S(=O)(=O)N2CCCCC2)cc1	none
CC(=O)Nc1ccc(NC(=O)c2ccco2)cc1	none
O=c1[nH]c(=O)c2nc3c4ccccc4c4ccccc4c3nc2[nH]1	DNMT1 block 78.6, SUMO1 PPI mod 83.8 | DNMT1 confirm inactive | Beacon interf inactive
O=C(COc1cc(O)c2c(=O)cc(-c3ccccc3)oc2c1)c1ccc(F)cc1	DNMT1 block 54.3 | DNMT1 confirm inactive | Beacon interf inactive
COc1ccc(-n2c(SCC(=O)N3CCc4ccccc43)nnc2-c2c[nH]c3ccccc23)cc1	DNMT1 block 67 | DNMT1 confirm inactive | Beacon interf inactive
COc1cc2c(cc1OCc1ccccc1)/C(=C/C(=O)OCc1ccccc1)OC2	none (no result: STEP inh, DNMT1 block, Scp-1 inhibitor)
CN1CCN(C(=O)CN(C2CCCCC2)S(=O)(=O)c2ccc(Br)cc2)CC1	none
CC(C)(C)OC(=O)NCc1ccc(NC(=O)c2nc[nH]c2C(=O)NCCNC(=O)c2[nH]cnc2C(=O)Nc2ccc(CNC(=O)OC(C)(C)C)cc2)cc1	DNMT1 block 64 | DNMT1 confirm inactive | Beacon interf inactive
O=C(O)CN1C(=O)/C(=C\c2ccccc2OCc2ccc(Cl)cc2Cl)SC1=S	none
O=C(NCCc1ccccc1)c1ccc(-c2ccc(F)cc2)o1	none
O=C(Nc1nnc(SCc2ccc(F)cc2)s1)C1CC(=O)N(c2ccc3c(c2)OCCO3)C1 (configuration not stated)	none
O=C(NNC(=O)c1ccccc1C(=O)O)c1cc2ccccc2o1	none
COc1cc2nc(CN3CCN(S(=O)(=O)c4cc(C)ccc4C)CC3)[nH]c(=O)c2cc1OC	DNMT1 block 92 | DNMT1 confirm inactive | Beacon interf inactive
Cc1ccc(S(=O)(=O)N(C)c2ccc(OC(C)C(=O)N(C)c3ccccc3)cc2)cc1 (configuration not stated)	DNMT1 block 78.6 | DNMT1 confirm inactive | Beacon interf inactive
C=CCn1c(COc2ccc(Cl)cc2)nnc1SCC(=O)c1c(N)n(C)c(=O)n(C)c1=O	DNMT1 block 73.0 | DNMT1 confirm inactive | Beacon interf inactive
O=C(c1cc2c(s1)CCCC2)N1CCN(Cc2ccc3c(c2)OCO3)CC1	none
COc1ccc(CCn2c(C3CCCCC3)nc3c(c(=O)c4ccccc4n3C)c2=O)cc1OC	DNMT1 block 63.2, SUMO1 PPI mod 40.8 | DNMT1 confirm inactive | Beacon interf inactive
CCOC(=O)c1ccc(N/N=C/c2cc(Br)cc([N+](=O)[O-])c2O)cc1	DNMT1 block 70 | DNMT1 confirm inactive | Beacon interf inactive
COc1ccc([C@H]2[C@H](C(=O)C(C)(C)C)N3N=Cc4ccccc4C3[C@]23N=C(c2ccccc2)OC3=O)cc1OC (some centres not stated)	DNMT1 block 55 | DNMT1 confirm inactive | Beacon interf inactive
CC(C)CC(NC(=O)C1CCCCC1)C(=O)NC(C)c1ccccc1 (configuration not stated)	none
CCOC(=O)c1c(C)[nH]c(C(=O)OCC(=O)Nc2cc(Cl)ccc2OC)c1C	none
O=C(COC(=O)c1ccc(-c2nnc(-c3ccccc3)o2)cc1)c1ccccc1	DNMT1 block 54 | DNMT1 confirm inactive | Beacon interf inactive
CN(C)S(=O)(=O)c1ccc2c(c1)C(CC(=O)O)OC2=O (configuration not stated)	DNMT1 block 91.2 | DNMT1 confirm inactive | Beacon interf inactive
Cc1ccc(Cn2c(/C=C/c3ccco3)nc3ccccc32)cc1	DNMT1 block 75.7 | DNMT1 confirm inactive | Beacon interf inactive
c1ccc2sc(-c3ccncc3)nc2c1	none
O=c1oc2c3c4c(cc2s1)CCCN4CCC3	DNMT1 block 85.3, LMPTP inh 66.6 | DNMT1 confirm inactive | Beacon interf inactive
C=CCn1c(N)c(C(=O)OCCC)c2nc3ccccc3nc21	DNMT1 block 60 | DNMT1 confirm inactive | Beacon interf inactive
CSc1ccc(C2C(C#N)=C(N)Oc3c2ccc(=O)c2c(C)oc(C)c32)cc1 (configuration not stated)	DNMT1 block 74 | DNMT1 confirm inactive | Beacon interf inactive
CCCCn1c(N)c(-c2nc3ccccc3o2)c2c([N+](=O)[O-])nn(CC)c(=O)c21	DNMT1 block 56 | DNMT1 confirm inactive | Beacon interf inactive
Cc1ccccc1NC(=O)COC(=O)c1ccc(CSc2ccc(Cl)cc2)cc1	DNMT1 block 52 | DNMT1 confirm inactive | Beacon interf inactive
COc1cc2c(C#N)c(N3CCCC3)nc(N)c2c(N)n1	DNMT1 block 99, SUMO1 PPI mod 56 | DNMT1 confirm inactive | Beacon interf inactive
O=C(N/N=C/c1cn(Cc2cccc(F)c2)c2ccccc12)c1cc(O)cc(O)c1	STEP inh 98.1, DNMT1 block 93.1, Scp-1 inhibitor 76.8, SUMO1 PPI mod 52.7 | Beacon interf DR inactive | DNMT1 confirm 120.8 | Beacon interf inactive
CN1CCN(c2ccc(CNC(=O)C3(C)Cc4c(-c5ccc6c(c5)OCO6)ccnc4O3)cc2)CC1 (configuration not stated)	none (no result: Scp-1 inhibitor)
CCOC(=O)c1[nH]c(C)c(C(=O)OCC(=O)N2CCc3ccccc32)c1C	none
CC(C)CNC(=O)COC(=O)c1c2c(nc3ccccc13)/C(=C\c1cccs1)CC2	none

Screening results from PubChem BioAssay.
